# According to ChEMBL document CHEMBL3352233, “N-[6-(4-butanoyl-5-methyl-1H-pyrazol-1-yl)pyridazin-3-yl]-5-chloro-1-[2-(4-methylpiperazin-1-yl)-2-oxoethyl]-1H-indole-3-carboxamide (SAR216471), a novel intravenous and oral, reversible, and directly acting P2Y12 antagonist” (J Med Chem, 2014):
# Target: P2Y purinoceptor 12 (Homo sapiens, UniProt Q9H244)
# Test: Displacement of [33P]2MeS-ADP from P2Y12 receptor (unknown origin) transfected in CHO cells after 30 mins by scintillation counting analysis
# Format: cell-based
# Method in brief: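 P2Y12-expressing CHO cells (35 × 10³/sample) in PBS with 1 mM EDTA and 0.2% BSA are exposed to compound for 30 min. [³³P]2-MeS-ADP (0.16 nM) is then added for 15 min at 20 °C, in triplicate. Filtration separates free from bound ligand, followed by scintillation counting. Nonspecific binding uses 1 mM unlabeled ADP. IC50 comes from a four-parameter logistic fit with asymptotes fixed at 0 and 100. n = 2.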
# Chain of P2Y purinoceptor 12 (Q9H244 whole entry): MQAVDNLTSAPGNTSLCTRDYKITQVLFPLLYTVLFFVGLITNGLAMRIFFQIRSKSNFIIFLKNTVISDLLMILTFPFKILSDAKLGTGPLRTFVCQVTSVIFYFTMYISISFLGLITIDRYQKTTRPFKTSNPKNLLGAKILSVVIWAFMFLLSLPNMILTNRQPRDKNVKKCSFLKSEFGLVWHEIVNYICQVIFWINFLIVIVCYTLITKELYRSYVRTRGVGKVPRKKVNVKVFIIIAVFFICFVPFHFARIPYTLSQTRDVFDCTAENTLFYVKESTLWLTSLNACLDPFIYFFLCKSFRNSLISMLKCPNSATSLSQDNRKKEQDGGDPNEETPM
row,IC50,Structure (SMILES)
1,29 nM,CCCC(=O)c1cnn(-c2ccc(NC(=O)c3cn(CC(=O)N4CCN(CC5CC5)CC4)c4ccc(C)cc34)cc2)c1C
2,44 nM,CCCC(=O)c1cnn(-c2ccc(NC(=O)c3cn(CC(=O)N4CCN(C5CC5)CC4)c4ccc(C)cc34)cc2)c1C
3,46 nM,CCCC(=O)c1cnn(-c2ccc(NC(=O)c3cn(CC(=O)N4CCCC(N)C4)c4ccc(C)cc34)cc2)c1C (stereo unspecified)
4,89 nM,CCCC(=O)c1cnn(-c2ccc(NC(=O)c3cn(CC(=O)N4CC5CCN(C)C5C4)c4ccc(C)cc34)cc2)c1C (stereo unspecified)
5,7 nM,CCCC(=O)c1cnn(-c2ccc(NC(=O)c3cn(CCC(=O)O)c4ccc(C)cc34)cc2)c1C
6,139 nM,CCCC(=O)c1cnn(-c2ccc(NC(=O)c3cn(CC(=O)NC4CCN(C)CC4)c4ccc(C)cc34)cc2)c1C
7,76 nM,CCCC(=O)c1cnn(-c2ccc(NC(=O)c3cn(CC(=O)N4CCN5CCCC5C4)c4ccc(C)cc34)cc2)c1C (stereo unspecified)
8,70 nM,CCCC(=O)c1cnn(-c2ccc(NC(=O)c3cn(CC(=O)N4C[C@@H]5C[C@H]4CN5C)c4ccc(C)cc34)cc2)c1C
9,86 nM,CCCC(=O)c1cnn(-c2ccc(NC(=O)c3cn(CC(=O)N4C[C@@H]5C[C@H]4CN5)c4ccc(C)cc34)cc2)c1C
10,94 nM,CCCC(=O)c1cnn(-c2ccc(NC(=O)c3cn(CC(=O)N4CCC(NC)C4)c4ccc(C)cc34)cc2)c1C (stereo unspecified)
11,102 nM,CCCC(=O)c1cnn(-c2ccc(NC(=O)c3cn(CC(=O)N4CC(C)NC(C)C4)c4ccc(C)cc34)cc2)c1C (stereo unspecified)
12,88 nM,CCCC(=O)c1cnn(-c2ccc(NC(=O)c3cn(CC(=O)NC(C)CN(C)C)c4ccc(C)cc34)cc2)c1C (stereo unspecified)
13,33 nM,CCCC(=O)c1cnn(-c2ccc(NC(=O)c3cn(CC(=O)N4CC5CN(C)CC5C4)c4ccc(C)cc34)cc2)c1C (stereo unspecified)
14,66 nM,CCCC(=O)c1cnn(-c2ccc(NC(=O)c3cn(CC(=O)N4CCN(CC(F)(F)F)CC4)c4ccc(C)cc34)cc2)c1C
15,92 nM,CCCC(=O)c1cnn(-c2ccc(NC(=O)c3cn(CC(=O)NCCN(C)C)c4ccc(C)cc34)cc2)c1C
16,84 nM,CCCC(=O)c1cnn(-c2ccc(NC(=O)c3cn(CC(=O)N(C)CC4CCCN(C)C4)c4ccc(C)cc34)cc2)c1C (stereo unspecified)

# Further lines, the compound ahead of its results:
row,Structure (SMILES),IC50
1,CCCC(=O)c1cnn(-c2ccc(NC(=O)c3cn(CC(=O)N(C)CCN4CCCC4)c4ccc(C)cc34)cc2)c1C,124 nM
2,CCCC(=O)c1cnn(-c2ccc(NC(=O)c3cn(CC(=O)NC4CCCN(C)C4)c4ccc(C)cc34)cc2)c1C (stereo unspecified),71 nM
3,CCCC(=O)c1cnn(-c2ccc(NC(=O)c3cn(CCCC(=O)O)c4ccc(C)cc34)cc2)c1C,24 nM
4,CCCC(=O)c1cnn(-c2cnc(NC(=O)c3cn(CC(=O)N4CCN(C)CC4)c4ccc(Cl)cc34)cn2)c1C,275 nM
5,CCCC(=O)c1cnn(-c2ccc(NC(=O)c3cn(CC(=O)N4CCNC(C)C4)c4ccc(C)cc34)cc2)c1C (stereo unspecified),46 nM
6,CCCC(=O)c1cnn(-c2ccc(OC(=O)c3cn(CC(=O)N4CCN(C)CC4)c4ccc(Cl)cc34)cc2)c1C,480 nM
7,CCCC(=O)c1cnn(-c2ccc(NC(=O)c3cn(CC(=O)NCCn4ccnc4)c4ccc(C)cc34)cc2)c1C,61 nM
8,CCCC(=O)c1cnn(-c2ccc(NC(=O)Nc3cc(C)ccc3OCCCC(=O)O)cc2)c1C,17 nM
9,CCCC(=O)c1cnn(-c2ccc(NC(=O)c3cn(CC(=O)N4CCN(C)CC4)c4cc(Br)c(C)cc34)cc2)c1C,118 nM
10,CCCC(=O)c1cnn(-c2ccc(NC(=O)c3cn(CC(=O)OC)c4ccc(C)cc34)cc2)c1C,93 nM
11,CCCC(=O)c1cnn(-c2ccc(NC(=O)c3cn(CC(=O)N4CCN(C)CC4)c4ccc(F)cc34)cc2)c1C,142 nM
12,CCCC(=O)c1cnn(-c2ccc3c(c2)OCCN3C(=O)c2cn(CC(=O)N3CCN(C)CC3)c3ccc(Cl)cc23)c1C,559 nM
13,CCCC(=O)c1cnn(-c2ccc(NC(=O)c3cn(CC(=O)N4CCN(C)CC4)c4cc(Cl)c(C)cc34)cc2)c1C,138 nM
14,CCCC(=O)c1cnn(-c2ccc(NC(=O)c3cn(CC(=O)N4CCN(C)CC4)c4ccc(Cl)cc34)c(C(N)=O)c2)c1C,266 nM
15,CCCC(=O)c1cnn(-c2ccc(NC(=O)c3cn(CC(=O)N4CCN(C)CC4)c4ccc(Cl)cc34)c(C(=O)O)c2)c1C,75 nM
